The subject of series [1] is Leishmania donovani. Kind of series: Antileishmanial activity Leishmania donovani MHOM/IN/00/DEVI promastigotes incubated for 72 hrs by MTT assay. It counts as functional, organism-based. The procedure, abridged: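 Promastigotes of strain MHOM/IN/00/DEVI were exposed to compounds alongside amphotericin B and pentamidine reference drugs under identical conditions. IC50 was determined from three independent experiments, each run in duplicate, and reported as mean ± SD.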
(Formazan colour is commonly taken as a measure of viable cells.)

A short description of series [2]: Cytotoxicity against mouse J774A1 cells incubated for 72 hrs by MTT assay. It counts as cell-based, J774.A1. The procedure, abridged: (§1)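 Cytotoxicity was measured by MTT in mouse J774A.1 macrophages and human HepG2 hepatocyte-derived cells, with doxorubicin as the cytotoxic reference. The 50% cytotoxic concentration (CC50) came from three independent experiments in duplicate, reported as mean ± SD.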

Series [3] in a line: Selectivity index, ratio of CC50 for mouse J774A1 cells to IC50 for Leishmania donovani MHOM/IN/00/DEVI promastigotes. It counts as functional, J774.A1. The method, boiled down:
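SI was calculated as J774A.1 macrophage CC50 (MTT) divided by L. donovani promastigote IC50. Both inputs were means of three independent experiments run in duplicate.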

The test system of series [4] is Plasmodium falciparum. The series is described as follows: Antiplasmodial activity against chloroquine, pyrimethamine and proguanil-resistant Plasmodium falciparum K1 infected in human erythrocytes assessed as reduction in Parasitemia incubated for 72 hrs by SYBR Green I fluorescence-based method. It counts as functional, organism-based. Conditions: K1, 72 h. The procedure, abridged:
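Multidrug-resistant P. falciparum K1 was tested in vitro with a SYBR Green I fluorescence-based read-out. IC50 was calculated from three independent experiments, each run in duplicate, and reported as mean ± SD.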

Series [5] in a line: Cytotoxicity against human HepG2 cells incubated for 72 hrs by MTT assay. In kind it is cell-based. The procedure, abridged: as §1
A short description of series [6]: Selectivity index, ratio of CC50 for human HepG2 cells to IC50 for chloroquine, pyrimethamine and proguanil-resistant Plasmodium falciparum K1. In kind it is functional. The procedure, abridged: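 SI = HepG2 CC50 / PfK1 IC50. CC50 was from an MTT assay on human HepG2 cells, and IC50 from the SYBR Green I fluorescence assay on P. falciparum K1. Each assay was three independent experiments in duplicate.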

What is called IC50 is the concentration that inhibits the measured activity by half. As a reminder, the CC50 is the concentration that lowers cell viability or growth by half. Read a low CC50 as harm at low concentration. On to `CC1(Cc2ccccc2)CC(S(=O)(=O)c2cccc(C(F)(F)F)c2)=C(c2ccc(/C(N)=N\O)cc2)O1` (configuration not stated), for which the IC50 was 11.9 µM in series [1] and 6.54 µM in series [4]. For the same compound, the CC50 at 72 h in series [2] amounted to 14.5 µM; in series [5], 33.4 µM. The figures for the “Ratio CC50/IC50” value in series [3] and in series [6] were 1.2 and 5.1, respectively.
On to `N/C(=N/O)c1ccc(C2=C(S(=O)(=O)c3ccc(F)cc3)CC(c3ccccc3)(c3ccccc3)O2)cc1`, for which the concentration for half-maximal inhibition (IC50) in series [1] came to 15.7 µM; in series [4] it was 3.9 µM. Further, the CC50 at 72 h was determined as 10.2 µM in series [2] and 19.2 µM in series [5]. In addition, the “Ratio CC50/IC50” value came to 0.7 in series [3] and 4.9 in series [6].
As to `CC1(Cc2ccccc2)CC(S(=O)(=O)c2cccc(F)c2)=C(c2ccc(/C(N)=N\O)cc2)O1` (configuration not stated), the IC50 worked out at 13.1 µM in series [1] and 7.16 µM in series [4]. The CC50 at 72 h in series [2] is 28.3 µM; in series [5], 59.6 µM. The “Ratio CC50/IC50” value in series [3] turned out to be 2.2; in series [6], 8.3.
In the case of `CC1(c2ccc(-c3cccc(/C(N)=N\O)c3)cc2)CC(S(=O)(=O)c2ccc(F)cc2)=C(c2ccc(/C(N)=N\O)cc2)O1` (configuration not stated), the IC50 was more than 50 µM in series [1] and 4.34 µM in series [4]. Further, the CC50 at 72 h in series [2] was 11 µM; in series [5], 19 µM. Besides, the “Ratio CC50/IC50” value in series [3] is less than 0.2; in series [6], 4.4.
As for `COc1cc(-c2ccc(C3(C)CC(S(=O)(=O)c4ccc(F)cc4)=C(c4ccc(/C(N)=N\O)cc4)O3)cc2)cc(OC)c1OC` (configuration not stated), the IC50 in series [1] was more than 25 µM; in series [4], 5.03 µM. Further, the values for the half-maximal cytotoxic concentration (CC50) at 72 h in series [2] and in series [5] were 5.22 µM and more than 50 µM, respectively. Also, the “Ratio CC50/IC50” value in series [3] is recorded as less than 0.2; in series [6], more than 9.9.
For `CC1(Cc2ccccc2)CC(S(=O)(=O)c2c(F)cccc2F)=C(c2ccc(/C(N)=N\O)cc2)O1` (configuration not stated), the IC50 in series [1] was 22.1 µM; in series [4] it was 2.76 µM. The 50% cytotoxic concentration (CC50) at 72 h amounted to 27 µM in series [2] and 91.4 µM in series [5]. The “Ratio CC50/IC50” value was 1.2 in series [3] and 33.2 in series [6].
For the compound `CC1(c2ccc(-c3ccco3)cc2)CC(S(=O)(=O)c2ccc(F)cc2)=C(c2ccc(/C(N)=N\O)cc2)O1` (configuration not stated), the figures for the IC50 in series [1] and in series [4] were more than 25 µM and more than 10 µM, respectively. For the same compound, the CC50 at 72 h worked out at 4.56 µM in series [2] and 7.01 µM in series [5]. In addition, the “Ratio CC50/IC50” value in series [3] is on record as less than 0.2; in series [6], less than 0.7.
As to `COc1cccc2c1C(=O)c1c(O)c3c(c(O)c1C2=O)C[C@@](O)(C(=O)CO)C[C@@H]3O[C@H]1C[C@H](N)[C@H](O)[C@H](C)O1` [DOXORUBICIN], the 50% cytotoxic concentration (CC50) at 72 h in series [2] worked out at 0.01 µM; in series [5], 0.02 µM.
With `C[C@H]1c2cccc(O)c2C(=O)C2=C(O)[C@]3(O)C(=O)C(C(N)=O)=C(O)[C@@H](N(C)C)[C@@H]3[C@@H](O)[C@@H]21.O` [DOXYCYCLINE], the “Ratio CC50/IC50” value in series [6] is recorded as 4.
In the case of `N=C(N)c1ccc(OCCCCCOc2ccc(C(=N)N)cc2)cc1` [PENTAMIDINE], in series [3], the “Ratio CC50/IC50” value came to 0.1.
On to `CC1(c2ccc(-c3ccccc3C#N)cc2)CC(S(=O)(=O)c2ccc(F)cc2)=C(c2ccc(/C(N)=N\O)cc2)O1` (configuration not stated), for which the figures for the IC50 in series [1] and in series [4] were 21 µM and more than 10 µM, respectively. The figures for the CC50 at 72 h in series [2] and in series [5] were 9.29 µM and 58.3 µM, respectively. For the same compound, the “Ratio CC50/IC50” value in series [3] is reported as 0.4; in series [6], less than 5.8.
Take `CC1(Cc2ccccc2)CC(S(=O)(=O)c2ccc(F)cc2F)=C(c2ccc(/C(N)=N\O)cc2)O1` (configuration not stated): the figures for the IC50 in series [1] and in series [4] were 32.5 µM and 8.21 µM, respectively. Further, the results for the CC50 at 72 h in series [2] and in series [5] were 41.5 µM and 90.6 µM, respectively. The “Ratio CC50/IC50” value in series [3] came out at 1.3; in series [6] it was 11.
As to `CC1(Cc2ccccc2)CC(S(=O)(=O)c2ccccc2C(F)(F)F)=C(c2ccc(/C(N)=N\O)cc2)O1` (configuration not stated), the IC50 in series [1] is 15.5 µM; in series [4], more than 10 µM. The results for the CC50 at 72 h in series [2] and in series [5] were 23.5 µM and 57.5 µM, respectively. In addition, the entries for the “Ratio CC50/IC50” value in series [3] and in series [6] were 1.5 and less than 5.7, respectively.
In the case of `CC1(c2ccc(-c3ccc(/C(N)=N\O)cc3)cc2)CC(S(=O)(=O)c2ccc(F)cc2)=C(c2ccc(/C(N)=N\O)cc2)O1` (configuration not stated), the IC50 was more than 50 µM in series [1] and 4.93 µM in series [4]. The CC50 at 72 h in series [2] amounted to 3.94 µM; in series [5], 15.3 µM. In addition, the “Ratio CC50/IC50” value in series [3] is listed as less than 0.08; in series [6], 3.1.
Consider `CCC1(c2ccccc2OC)CC(S(=O)(=O)c2ccc(F)cc2)=C(c2ccc(/C(N)=N\O)cc2)O1` (configuration not stated), for which the IC50 in series [1] was found to be 12.4 µM; in series [4] it was 7.88 µM. For the same compound, the CC50 at 72 h in series [2] came to 9.88 µM; in series [5] it was 27 µM. For the same compound, the “Ratio CC50/IC50” value came out at 0.8 in series [3] and 3.4 in series [6].
On to `C[C@@H]1[C@H](O)[C@@H](C)/C=C/C=C/C=C/C=C/C=C/C=C/C=C/[C@H](O[C@@H]2O[C@H](C)[C@@H](O)[C@H](N)[C@@H]2O)C[C@@H]2O[C@](O)(C[C@@H](O)C[C@@H](O)[C@H](O)CC[C@@H](O)C[C@@H](O)CC(=O)O[C@H]1C)C[C@H](O)[C@H]2C(=O)O` [AMPHOTERICIN B], for which inhibition in series [1] was half-maximal at 0.15 µM (IC50). It took 6.91 µM to reach half-maximal cytotoxicity in series [2] (CC50 at 72 h). In addition, the “Ratio CC50/IC50” value in series [3] is 47.1.
As to `Cc1ccc(-c2ccc(C3(C)CC(S(=O)(=O)c4ccc(F)cc4)=C(c4ccc(/C(N)=N\O)cc4)O3)cc2)cc1` (configuration not stated), the IC50 in series [1] was 11.8 µM; in series [4] it was more than 10 µM. For the same compound, the results for the CC50 at 72 h in series [2] and in series [5] were 7.91 µM and 13.7 µM, respectively. For the same compound, the “Ratio CC50/IC50” value in series [3] is listed as 0.7; in series [6], less than 1.4.
Consider `CC1(c2ccc(-c3cccc([N+](=O)[O-])c3)cc2)CC(S(=O)(=O)c2ccc(F)cc2)=C(c2ccc(/C(N)=N\O)cc2)O1` (configuration not stated), for which the IC50 was determined as 14.1 µM in series [1] and 5.82 µM in series [4]. In addition, the results for the CC50 at 72 h in series [2] and in series [5] were 11.1 µM and more than 50 µM, respectively. Moreover, the figures for the “Ratio CC50/IC50” value in series [3] and in series [6] were 0.8 and more than 8.6, respectively.
On to `CC1(c2ccc(-c3ccncc3)cc2)CC(S(=O)(=O)c2ccc(F)cc2)=C(c2ccc(/C(N)=N\O)cc2)O1` (configuration not stated), for which the figures for the IC50 in series [1] and in series [4] were 28 µM and 3.2 µM, respectively. Besides, the CC50 at 72 h turned out to be 6.75 µM in series [2] and 30.3 µM in series [5]. Also, the “Ratio CC50/IC50” value is 0.2 in series [3] and 9.5 in series [6].
As to `CC1(c2ccc(Cl)cc2)CC(S(=O)(=O)c2ccc(F)cc2)=C(c2ccc(/C(N)=N\O)cc2)O1` (configuration not stated), the IC50 in series [1] is 48.4 µM; in series [4] it was more than 10 µM. Also, the values for the CC50 at 72 h in series [2] and in series [5] were 31.5 µM and 61.4 µM, respectively. Further, the “Ratio CC50/IC50” value in series [3] is 0.7; in series [6], less than 6.1.
As to `COc1ccc(C2(c3ccccc3)CC(S(=O)(=O)c3ccc(F)cc3)=C(c3ccc(/C(N)=N\O)cc3)O2)cc1` (configuration not stated), the half-inhibitory concentration (IC50) in series [1] was more than 50 µM; in series [4] it was 4.17 µM. Moreover, the CC50 at 72 h in series [2] was determined as 11.3 µM; in series [5] it was 29.4 µM. In addition, the “Ratio CC50/IC50” value is given as less than 0.2 in series [3] and 7 in series [6].
`CC1(Cc2ccccc2)CC(S(=O)(=O)c2ccccc2F)=C(c2ccc(/C(N)=N\O)cc2)O1` (configuration not stated): the figures for the IC50 in series [1] and in series [4] were 9.16 µM and more than 10 µM, respectively. The CC50 at 72 h came out at 29.1 µM in series [2] and 61.7 µM in series [5]. Also, the “Ratio CC50/IC50” value is recorded as 3.2 in series [3] and less than 6.2 in series [6].
Turning to `CC1(c2ccc(Br)cc2)CC(S(=O)(=O)c2ccc(F)cc2)=C(c2ccc(/C(N)=N\O)cc2)O1` (configuration not stated), the IC50 in series [1] is 10.8 µM; in series [4], more than 10 µM. For the same compound, the CC50 at 72 h is 10.5 µM in series [2] and 19.2 µM in series [5]. In addition, the “Ratio CC50/IC50” value in series [3] was 1; in series [6] it was less than 1.9.
In the case of `CC1(c2ccccc2)CC(S(=O)(=O)c2ccc(F)cc2)=C(c2ccc(/C(N)=N\O)cc2)O1` (configuration not stated), the IC50 in series [1] is more than 50 µM; in series [4] it was more than 10 µM. Further, the CC50 at 72 h in series [2] was determined as 29.7 µM; in series [5], 68.3 µM. The “Ratio CC50/IC50” value in series [3] is on record as less than 0.6; in series [6], less than 6.8.

The values above are taken from ChEMBL document CHEMBL3352504, “New series of monoamidoxime derivatives displaying versatile antiparasitic activity” (Eur J Med Chem, 2014).
